# Hits are enriched below; roughly 3.7% of the tested compounds scored in any of these assays.
# KCNK9 inh = inhibitors of human KCNK9 two-pore domain potassium channel. HEK293 KCNK9, FluxOR thallium flux fluorescence; active compounds read low. B-score at 10 µM. 1.2% of 310,000 active. AID 488922;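 active = ratio B-score over 3 SD below the library mean, with starting fluorescence within 5 SD of its mean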;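 also: negative B-score means less thallium flux so channel inhibition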
# Kir21 inh = blocks the mouse Kir2.1 inward-rectifier potassium channel. P35561. HEK293-Kir2.1, FluxOR thallium flux fluorescence; active compounds read low. B-score at 10 µM. 0.85% of 310,000 active;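 active = fluorescence ratio B-score at or below minus 3 SD of library scores, with starting-brightness B-score within 2 SD, cut at about -4.2 in these data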;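 also: channel flux triggered by added potassium and thallium sulfate stimulus; B-score of peak minus minimum fluorescence over baseline after thallium stimulus; more negative B-score means stronger Kir2.1 block with less thallium influx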
# KCNK3 inh = human KCNK3 channel inhibition, primary screen. AID 602410. CHO-KCNK3 thallium flux, FluxOR fluorescence; active compounds read low. O14649. 0.84% of 340,000 active. B-score at 10 µM;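 active = B-score under library mean minus 4 SD, starting fluorescence ratio at most library mean plus 5 SD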;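 also: more negative B-score means stronger inhibition of thallium flux through KCNK3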
# KCNQ1 block = inhibitors of human KCNQ1 potassium channel | P51787 | CHO-K1 KCNQ1, FluxOR thallium flux fluorescence; active compounds read high | B-score at 10 µM | 1.3% of 310,000 active | AID 2642;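 active = compounds whose thallium flux B-score, printed positive for inhibition, exceeds three library SD while starting fluorescence stays within three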;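 also: channel opened by potassium depolarization with thallium stimulus after 20 min compound exposure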
# Target sequence (P51787 whole entry, looked up): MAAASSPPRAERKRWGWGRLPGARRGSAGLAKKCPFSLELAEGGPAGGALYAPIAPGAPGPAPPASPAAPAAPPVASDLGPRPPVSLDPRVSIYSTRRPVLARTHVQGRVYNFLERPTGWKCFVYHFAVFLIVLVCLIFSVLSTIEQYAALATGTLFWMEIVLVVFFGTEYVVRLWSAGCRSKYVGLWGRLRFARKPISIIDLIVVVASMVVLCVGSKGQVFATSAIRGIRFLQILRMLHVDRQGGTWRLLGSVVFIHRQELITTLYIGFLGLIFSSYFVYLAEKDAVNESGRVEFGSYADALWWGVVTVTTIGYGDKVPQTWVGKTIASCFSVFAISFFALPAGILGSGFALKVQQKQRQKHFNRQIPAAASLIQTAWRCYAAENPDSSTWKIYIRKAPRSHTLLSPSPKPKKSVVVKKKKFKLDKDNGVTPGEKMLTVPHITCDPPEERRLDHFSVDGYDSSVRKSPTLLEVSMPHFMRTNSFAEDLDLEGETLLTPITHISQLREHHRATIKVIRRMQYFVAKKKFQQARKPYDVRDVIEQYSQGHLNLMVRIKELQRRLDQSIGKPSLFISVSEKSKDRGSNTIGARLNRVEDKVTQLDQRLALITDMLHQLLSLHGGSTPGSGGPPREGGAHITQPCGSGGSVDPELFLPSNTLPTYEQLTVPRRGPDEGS
# KCNQ1 act = potentiators or activators of human KCNQ1 potassium channel; P51787; CHO-K1 KCNQ1, thallium flux FluxOR fluorescence; active compounds read high; B-score at 10 µM; 0.35% of 310,000 active; AID 2648;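 active = fluorescence ratio B-score, a plate-corrected score, at least three library SD, with initial intensity B-score within 5 SD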
#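 assay system = KCNQ1-transfected CHO-K1 cells | medium = assay buffer with matched DMSO | probe or stimulus = depolarizing K+/Tl+ stimulus, K2SO4 and Tl2SO4 each 12.5 mM in 5x stock | dosing = single dose | incubation = dye 90 min, compound 20 min, room temperature | detection = kinetic FluxOR fluorescence, 10 s baseline plus 110 s post-stimulus | evaluation = ratio B score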
# hERG rescue = compounds protecting human hERG from proarrhythmic drug block | Q12809 | CHO-hERG, FluxOR thallium flux, dofetilide IC70 present | activation (rescue from dofetilide block), less the hit threshold, % at 10 µM | 0.51% of 310,000 active;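 active = activation above the mean of controls blocked by dofetilide plus 5 SD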;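 also: thallium influx through hERG after potassium depolarization seen as dye fluorescence rise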
# KCNQ1 block val = human KCNQ1 channel inhibition, validation assay | AID 588353 | inhibition, % at 10 µM | 93% of 1,600 active | shares compounds with KCNQ1 block | KCNQ1 cell line, FluxOR thallium flux fluorescence;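 active = primary screen active, with duplicate mean exceeding buffer control mean plus 3 SD of buffer wells, cut at about 28% in these data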;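 also: 0% = buffer control ratio and 100% = XE991 inhibitor control ratio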
# CHO KCNQ1 ctr = KCNQ1 inhibitor counter-screen hit in parental CHO cells; shares compounds with KCNQ1 block; parental CHO-K1, FluxOR thallium flux fluorescence ratio; active compounds read low; zero means no signal rise above baseline; fluorescence ratio (Tl flux) at 10 µM; 21% of 1,600 active;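 active = mean of duplicate thallium-flux fluorescence ratios in parental host cells more than 5 SD below the buffer control mean, cut at about 0.38 in these data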;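 also: ratio is peak minus minimum fluorescence divided by baseline fluorescence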
# KCNQ1 APC inh = human KCNQ1 inhibition validated by electrophysiology. shares compounds with KCNQ1 block. KCNQ1-CHO cells, automated patch clamp current. calls only at 10 µM. 20% of 490 active;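 active = KCNQ1 current drop exceeding 3 SD of negative control wells, seen in both duplicate runs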;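 also: steady state current during a 2 s step from -80 to +40 mV; negative values mean current inhibition and positive values mean potentiation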
# KCNQ2 inh = selectivity of KCNQ1 inhibitors: inhibition of rat KCNQ2 channel | shares compounds with KCNQ1 block | KCNQ2 cells, FluxOR thallium flux fluorescence | inhibition, % at 10 µM | 71% of 1,600 active | AID 651746;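 active = mean percent inhibition of the KCNQ2 thallium signal more than 5 SD above the buffer-only control wells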;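 also: KCNQ2 expressed in CHO cells; 0% = buffer control wells and 100% = XE-991 inhibitor control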
# KCNQ1 KCNE1 spec = KCNQ1 inhibitor that also blocks human KCNQ1/KCNE1 channel; KCNQ1/KCNE1 cells, FluxOR thallium flux fluorescence; inhibition, % at 10 µM; AID 652147; shares compounds with KCNQ1 block; 77% of 1,600 active;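 active = mean percent inhibition of duplicate wells above the buffer-only control mean plus 3 SD of those controls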;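 also: 0% = buffer only wells and 100% = XE-991 inhibitor control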
# KCNK9 block conf = human KCNK9 inhibitor confirmation | shares compounds with KCNK9 inh | HEK293 KCNK9 cells, FluxOR thallium flux fluorescence | inhibition, % at 10 µM | 43% of 4,900 active;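 active = thallium signal inhibited by more than 5 SD of the compound-free buffer control wells, on both duplicate plates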;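 also: 0% = assay buffer control wells without compound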
# Kir21 sel = tests whether KCNK9 modulators also affect mouse Kir2.1; Kir2.1 cells, FluxOR thallium flux fluorescence; AID 492993; 4% of 4,900 active; inhibition, % at 10 µM; shares compounds with KCNK9 inh;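 active = thallium signal drop more than 5 SD beyond the mean of the no-compound control wells, seen in both duplicate plates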;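 also: signal is fluorescence rise after thallium addition divided by baseline fluorescence; plate controls were assay buffer only for no effect and full block by chlorpromazine control for full effect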
# HEK293 Tl ctr = second counter-screen for KCNK9 modulators: effect in non-induced cells; shares compounds with KCNK9 inh; non-induced KCNK9-HEK293, FluxOR thallium flux; inhibition, % at 10 µM; 40% of 4,900 active; AID 492997;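 active = thallium signal drop beyond 5 SD of the untreated control mean, on both duplicate plates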;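 also: plate controls were buffer only IC0 wells for no effect and SID17386958 at its maximal inhibitory level for full effect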
# Numbers without * were called inactive; i = inactive; . = no result given.
SMILES,KCNK9 inh,Kir21 inh,KCNK3 inh,KCNQ1 block,KCNQ1 act,hERG rescue,KCNQ1 block val,CHO KCNQ1 ctr,KCNQ2 inh,KCNQ1 KCNE1 spec,KCNK9 block conf,Kir21 sel,HEK293 Tl ctr,others
CC1CCc2nn(CC(=O)NCCCN3CCCC3=O)cc2C1 (stereo not drawn),i,-1.42,i,i,i,-9.2,.,.,.,.,.,.,.,
CN(C(=O)CSc1nc(-c2ccc(C(C)(C)C)cc2)c(C#N)c(=O)[nH]1)C1CCCCC1,i,1.04,i,7*,i,-14.6,54.5*,0.416,79.3%*,i,i,i,29.0%*,
CCCCc1c(O)c2cccc3c2n(c1=O)CCC3,i,-0.1,i,i,i,-5.1,.,.,.,.,.,.,.,
CC(C)(C)c1nc(SCC(=O)c2ccccc2)c2ccccc2n1,-9.04*,-0.33,i,9*,i,-18.7,84.5*,0.679,i,58.5%*,46.5%*,51.0%*,47.0%*,
O=C(Nc1ccc(Cl)cc1)Nc1ccccc1NS(=O)(=O)c1cccs1,-10.4*,-1.82,i,7*,i,-6.5,81.0*,0.556,66.0%*,i,32.0%*,i,i,
O=C(COc1ccc(Br)cc1)c1ccc2c(c1)CCCC2,i,0.65,i,i,i,-3.9,.,.,.,.,.,.,.,
Cc1ccc(Cl)cc1NC(=O)CC(O)(C(F)(F)F)C(F)(F)F,-19.2*,1.07,i,8*,i,-18.4,89.5*,0.47,i,83.0%*,i,29.0%*,28.0%*,
Clc1ccccc1CSc1cc2c(nn1)-c1ccccc1CC2,-11.1*,0,i,9*,i,-15.2,81.5*,0.403,97.3%*,128.0%*,46.0%*,i,43.0%*,
Clc1cccc(OCCN2CCN(CCOc3cccc(Cl)c3)CC2)c1,i,-0.51,i,i,i,-23.3,.,.,.,.,i,i,i,
CC(C)CCNC(=O)c1c(CSc2ccc(Cl)cc2)noc1C(=O)NCc1ccccc1,i,0.94,i,i,i,-6.5,.,.,.,.,i,i,i,
CCN(Cc1ccccc1)C(c1ccc(C)cc1)c1nnnn1C(C)(C)CC (stereo not drawn),-12.8*,0.01,i,8*,i,-10.5,111.5*,0.413,112.0%*,85.5%*,58.5%*,i,50.0%*,KCNQ1 APC inh=i
CC(C)(C)c1ccc(-c2nc(NCc3cccnc3)c3ccccc3n2)cc1,-9.27*,1.46,i,15*,i,-2.4,152.5*,0.47,100.0%*,186.0%*,26.0%*,i,41.5%*,KCNQ1 APC inh=i
CC(=O)Nc1cccc(C(=O)OCC(=O)N(c2ccccc2)C2CCS(=O)(=O)C2)c1 (stereo not drawn),.,.,i,.,.,.,.,.,.,.,.,.,.,
Cn1cnc([N+](=O)[O-])c1Oc1ccc2ccccc2c1,i,-0.03,i,i,i,-1.7,.,.,.,.,.,.,.,

# Source: PubChem (Johns Hopkins Ion Channel Center)
